# Reference: article PMC8865373 (Biochemistry, 2021)
# Where a SMILES comes first, the peptide text is derived from it. Where no end group is shown, it is not given here. [ ]: non-standard residue; d: D form. pS = N[C@@H](COP(=O)(O)O)C(=O)O
# Assays:
# [1] = target: TAZ2; details: doubly-phosphorylated peptide; fluorescence anisotropy and NMR spectroscopy; cited from earlier work
# [2] = target: T1, TAZ2 domain of CBP (residues 1764–1855) (Mus musculus, UniProt P45481); experiment: Fluorescence anisotropy competition with Alexa594-labeled E7; assay type: binding; details: ratio of fluorescence anisotropy competition KDs
# T1 sequence (P45481 1764-1855): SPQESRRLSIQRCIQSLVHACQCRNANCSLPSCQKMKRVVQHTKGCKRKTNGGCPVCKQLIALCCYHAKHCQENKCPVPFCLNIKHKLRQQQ
# How it was run: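 Tracer: Alexa Fluor 594-labelled E7(1–51) C24A/A50C (dye at position 50), 20 nM, in 20 mM Tris, 50 mM NaCl, 1 mM DTT, pH 7.0. It was pre-bound to 0.8 μM TAZ2 (>90% saturation). Unlabelled E7 peptides were titrated in and the anisotropy decrease read at 590/617 nm. Apparent KD came from a competition fit using the tracer KD from direct TAZ2 titration.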
Compound,binding affinity for TAZ2 [1],KD of CR2 relative to the preceding CR1 motif (stronger) [2]
"ppE7(1–51): doubly-phosphorylated (S31, S32) HPV16 E7(1–51) peptide (MHGDTPTLHEYMLDLQPETTDLYCYEQLND[pS][pS]EEEDEIDGPAGQAEPDRAH)",low nanomolar range,
CC(C)C[C@H](NC(=O)[C@H](CCC(N)=O)NC(=O)[C@H](CCC(=O)O)NC(=O)[C@H](Cc1ccc(O)cc1)NC(=O)[C@H](CS)NC(=O)[C@H](Cc1ccc(O)cc1)NC(=O)[C@H](CC(C)C)NC(=O)[C@H](CC(=O)O)NC(=O)[C@@H](NC(=O)[C@@H](NC(=O)[C@@H](N)CCC(=O)O)[C@@H](C)O)[C@@H](C)O)C(=O)N[C@@H](CC(N)=O)C(=O)N[C@@H](CC(=O)O)C(=O)N[C@@H](CO)C(=O)N[C@@H](CO)C(=O)N[C@@H](CCC(=O)O)C(=O)N[C@@H](CCC(=O)O)C(=O)N[C@@H](CCC(=O)O)C(=O)N[C@@H](CC(=O)O)C(=O)N[C@@H](CCC(=O)O)C(=O)O [CR2(18–37)] (H-ETTDLYCYEQLNDSSEEEDE-OH),,seven-fold
